Data taken from ChEMBL document CHEMBL2321664, “L-Aminoacyl-triazine derivatives are isoform-selective PI3Kβ inhibitors that target non-conserved Asp862 of PI3Kβ” (ACS Med Chem Lett, 2013).

Tests used:
[1] = biological target: T1, Phosphatidylinositol 4,5-bisphosphate 3-kinase catalytic subunit delta isoform (Homo sapiens, UniProt O00329); assay: Inhibition of PI3K-delta (unknown origin) assessed as decrease in ATP consumption using phosphatidylinositol bisphosphate and 10 uM ATP as substrate measured after 60 mins by luminescence assay
T1 sequence (O00329 whole entry): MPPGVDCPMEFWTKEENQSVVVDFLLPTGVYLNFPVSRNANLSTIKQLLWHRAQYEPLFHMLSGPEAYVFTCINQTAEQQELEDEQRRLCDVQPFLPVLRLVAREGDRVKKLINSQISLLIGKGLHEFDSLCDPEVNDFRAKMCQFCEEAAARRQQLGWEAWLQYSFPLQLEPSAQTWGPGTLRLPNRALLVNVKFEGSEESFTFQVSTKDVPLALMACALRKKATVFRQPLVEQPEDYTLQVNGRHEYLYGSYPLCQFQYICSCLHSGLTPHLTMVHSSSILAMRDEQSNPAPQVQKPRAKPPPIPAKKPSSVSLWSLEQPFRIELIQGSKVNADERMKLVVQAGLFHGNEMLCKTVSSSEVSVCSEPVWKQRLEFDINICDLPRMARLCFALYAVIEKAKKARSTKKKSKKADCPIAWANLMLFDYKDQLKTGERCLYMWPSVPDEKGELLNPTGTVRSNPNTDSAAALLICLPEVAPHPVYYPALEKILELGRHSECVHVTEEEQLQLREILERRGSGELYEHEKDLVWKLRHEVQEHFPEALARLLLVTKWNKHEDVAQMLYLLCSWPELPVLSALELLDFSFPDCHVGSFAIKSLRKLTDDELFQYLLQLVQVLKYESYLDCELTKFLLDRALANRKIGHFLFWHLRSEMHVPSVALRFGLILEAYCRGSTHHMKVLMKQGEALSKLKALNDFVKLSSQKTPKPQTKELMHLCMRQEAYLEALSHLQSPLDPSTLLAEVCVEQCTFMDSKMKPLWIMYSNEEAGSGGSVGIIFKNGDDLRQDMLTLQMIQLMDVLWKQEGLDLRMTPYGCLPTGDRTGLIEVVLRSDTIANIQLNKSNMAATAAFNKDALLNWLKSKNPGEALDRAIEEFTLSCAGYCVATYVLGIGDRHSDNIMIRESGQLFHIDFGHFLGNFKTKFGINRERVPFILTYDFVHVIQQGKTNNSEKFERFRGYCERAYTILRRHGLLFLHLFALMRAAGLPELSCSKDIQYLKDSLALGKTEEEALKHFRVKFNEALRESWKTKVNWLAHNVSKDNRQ

[2] = biological target: Phosphatidylinositol 4,5-bisphosphate 3-kinase catalytic subunit gamma isoform (Homo sapiens, UniProt P48736); assay: Inhibition of PI3K-gamma (unknown origin) assessed as decrease in ATP consumption using phosphatidylinositol bisphosphate and 10 uM ATP as substrate measured after 60 mins by luminescence assay
[3] = biological target: T2, Phosphatidylinositol 4,5-bisphosphate 3-kinase catalytic subunit beta isoform (Homo sapiens, UniProt P42338); assay: Inhibition of PI3K-beta (unknown origin) assessed as decrease in ATP consumption using phosphatidylinositol bisphosphate and 10 uM ATP as substrate measured after 60 mins by luminescence assay
[4] = biological target: Phosphatidylinositol 4,5-bisphosphate 3-kinase catalytic subunit alpha isoform (Homo sapiens, UniProt P42336); assay: Inhibition of PI3K-alpha (unknown origin) assessed as decrease in ATP consumption using phosphatidylinositol bisphosphate and 10 uM ATP as substrate measured after 60 mins by luminescence assay
[5] = biological target: Phosphatidylinositol 4,5-bisphosphate 3-kinase catalytic subunit beta isoform (Homo sapiens, UniProt P42338, D862Q); assay: Inhibition of recombinant PI3K-beta D862Q mutant (unknown origin) expressed in baculovirus infected Sf21 cells assessed as decrease in ATP consumption using phosphatidylinositol bisphosphate and 100 uM ATP as substrate measured after 60 mins by luminescence assay
How it was run: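 Kinase-Glo luminescent read-out of kinase activity with 100 μM ATP. Run alongside the wild-type PI3Kβ enzyme and the wild-type and reciprocal-mutant PI3Kα enzymes. IC50 values are means of at least two duplicate experiments.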

[6] = biological target: T2, Phosphatidylinositol 4,5-bisphosphate 3-kinase catalytic subunit beta isoform; assay: Inhibition of wild type PI3K-beta (unknown origin) assessed as decrease in ATP consumption using phosphatidylinositol bisphosphate and 100 uM ATP as substrate measured after 60 mins by luminescence assay
How it was run: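 Kinase-Glo read-out with 100 μM ATP, run alongside the D862Q mutant and the wild-type and reciprocal-mutant PI3Kα forms. IC50 is the mean of at least two duplicate experiments.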

[7] = biological target: RAC-alpha serine/threonine-protein kinase (Homo sapiens, UniProt P31749); assay: Inhibition of IGF-1 induced Akt phosphorylation in PTEN-deficient human MDA-MB-468 cells pretreated for 2 hrs before IGF1 induction measured after 15 mins by Western blot analysis; format: cell-based
Sequence of RAC-alpha serine/threonine-protein kinase (P31749 whole entry): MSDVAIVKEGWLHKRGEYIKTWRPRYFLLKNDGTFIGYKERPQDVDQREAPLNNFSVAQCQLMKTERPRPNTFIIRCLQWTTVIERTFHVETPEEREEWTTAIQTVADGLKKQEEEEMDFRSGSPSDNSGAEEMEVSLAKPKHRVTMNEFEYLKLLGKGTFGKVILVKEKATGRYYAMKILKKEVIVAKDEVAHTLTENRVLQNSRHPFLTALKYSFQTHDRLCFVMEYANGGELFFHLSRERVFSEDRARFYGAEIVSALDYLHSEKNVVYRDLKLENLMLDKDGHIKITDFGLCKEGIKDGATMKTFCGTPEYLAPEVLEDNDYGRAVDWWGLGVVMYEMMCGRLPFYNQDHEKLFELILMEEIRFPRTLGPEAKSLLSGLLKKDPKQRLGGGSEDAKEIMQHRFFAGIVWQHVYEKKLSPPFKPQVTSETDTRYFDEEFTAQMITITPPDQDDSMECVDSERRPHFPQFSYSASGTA

Sequence of Phosphatidylinositol 4,5-bisphosphate 3-kinase catalytic subunit gamma isoform (P48736 whole entry, canonical isoform): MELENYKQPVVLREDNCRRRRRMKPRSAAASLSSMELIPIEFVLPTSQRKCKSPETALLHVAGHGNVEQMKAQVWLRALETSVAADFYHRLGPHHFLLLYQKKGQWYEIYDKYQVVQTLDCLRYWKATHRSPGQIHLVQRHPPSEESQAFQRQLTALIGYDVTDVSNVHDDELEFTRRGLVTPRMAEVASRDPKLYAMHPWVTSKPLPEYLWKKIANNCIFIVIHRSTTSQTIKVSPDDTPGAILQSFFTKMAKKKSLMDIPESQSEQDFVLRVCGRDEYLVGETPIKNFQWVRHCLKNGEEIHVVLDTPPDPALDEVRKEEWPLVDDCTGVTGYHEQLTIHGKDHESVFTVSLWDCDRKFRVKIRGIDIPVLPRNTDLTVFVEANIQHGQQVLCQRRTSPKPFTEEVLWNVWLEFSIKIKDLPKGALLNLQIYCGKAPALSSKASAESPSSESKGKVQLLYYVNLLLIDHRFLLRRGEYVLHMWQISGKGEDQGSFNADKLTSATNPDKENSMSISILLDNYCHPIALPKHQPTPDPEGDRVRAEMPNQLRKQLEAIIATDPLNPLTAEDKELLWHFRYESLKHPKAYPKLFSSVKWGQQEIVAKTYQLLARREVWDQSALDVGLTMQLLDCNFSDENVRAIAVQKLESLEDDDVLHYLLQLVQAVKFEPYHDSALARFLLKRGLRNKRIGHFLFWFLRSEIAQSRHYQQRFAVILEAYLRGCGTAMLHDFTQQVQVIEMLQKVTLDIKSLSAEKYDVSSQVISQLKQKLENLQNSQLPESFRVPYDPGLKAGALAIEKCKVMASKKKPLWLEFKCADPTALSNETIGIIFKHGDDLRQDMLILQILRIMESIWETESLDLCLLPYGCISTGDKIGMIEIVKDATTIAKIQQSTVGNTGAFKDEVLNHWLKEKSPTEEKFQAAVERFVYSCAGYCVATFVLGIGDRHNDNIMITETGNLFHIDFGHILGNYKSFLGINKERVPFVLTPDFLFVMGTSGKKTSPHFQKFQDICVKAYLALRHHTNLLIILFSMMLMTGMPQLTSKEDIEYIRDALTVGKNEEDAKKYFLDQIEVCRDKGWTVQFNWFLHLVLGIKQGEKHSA
T2 sequence (P42338 whole entry, canonical isoform): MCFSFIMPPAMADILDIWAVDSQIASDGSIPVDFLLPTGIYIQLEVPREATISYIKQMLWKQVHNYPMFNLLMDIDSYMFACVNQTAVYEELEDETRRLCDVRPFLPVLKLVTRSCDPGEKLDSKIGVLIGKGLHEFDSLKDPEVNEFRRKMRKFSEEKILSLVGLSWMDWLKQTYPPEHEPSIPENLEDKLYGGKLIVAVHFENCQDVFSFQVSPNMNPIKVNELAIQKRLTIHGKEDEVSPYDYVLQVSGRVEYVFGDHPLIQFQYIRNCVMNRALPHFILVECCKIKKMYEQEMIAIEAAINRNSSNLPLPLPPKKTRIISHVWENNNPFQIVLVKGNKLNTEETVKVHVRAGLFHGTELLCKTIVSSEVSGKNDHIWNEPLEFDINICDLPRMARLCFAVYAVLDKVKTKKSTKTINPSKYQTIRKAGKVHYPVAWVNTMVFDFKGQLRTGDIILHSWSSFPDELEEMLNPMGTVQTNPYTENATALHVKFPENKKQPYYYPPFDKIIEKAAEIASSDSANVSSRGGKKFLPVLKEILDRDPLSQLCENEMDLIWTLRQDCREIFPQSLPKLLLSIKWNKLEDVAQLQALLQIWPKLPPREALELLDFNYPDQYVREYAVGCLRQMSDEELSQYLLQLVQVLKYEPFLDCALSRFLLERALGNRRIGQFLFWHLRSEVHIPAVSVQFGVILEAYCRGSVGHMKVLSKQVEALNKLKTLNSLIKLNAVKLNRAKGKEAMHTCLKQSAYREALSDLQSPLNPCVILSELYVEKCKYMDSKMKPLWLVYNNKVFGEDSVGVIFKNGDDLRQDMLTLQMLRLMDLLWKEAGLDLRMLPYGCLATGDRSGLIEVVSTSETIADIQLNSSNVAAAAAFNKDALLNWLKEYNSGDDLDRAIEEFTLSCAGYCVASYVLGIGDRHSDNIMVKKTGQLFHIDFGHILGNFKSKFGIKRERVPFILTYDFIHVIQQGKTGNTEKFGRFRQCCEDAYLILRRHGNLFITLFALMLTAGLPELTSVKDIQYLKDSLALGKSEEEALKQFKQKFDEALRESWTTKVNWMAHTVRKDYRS
Sequence of Phosphatidylinositol 4,5-bisphosphate 3-kinase catalytic subunit beta isoform (Homo sapiens, UniProt P42338, D862Q) (P42338 whole entry D862Q, canonical isoform): as the sequence (P42338 whole entry, canonical isoform) above, with D862Q counted along it
Sequence of Phosphatidylinositol 4,5-bisphosphate 3-kinase catalytic subunit alpha isoform (P42336 whole entry, canonical isoform): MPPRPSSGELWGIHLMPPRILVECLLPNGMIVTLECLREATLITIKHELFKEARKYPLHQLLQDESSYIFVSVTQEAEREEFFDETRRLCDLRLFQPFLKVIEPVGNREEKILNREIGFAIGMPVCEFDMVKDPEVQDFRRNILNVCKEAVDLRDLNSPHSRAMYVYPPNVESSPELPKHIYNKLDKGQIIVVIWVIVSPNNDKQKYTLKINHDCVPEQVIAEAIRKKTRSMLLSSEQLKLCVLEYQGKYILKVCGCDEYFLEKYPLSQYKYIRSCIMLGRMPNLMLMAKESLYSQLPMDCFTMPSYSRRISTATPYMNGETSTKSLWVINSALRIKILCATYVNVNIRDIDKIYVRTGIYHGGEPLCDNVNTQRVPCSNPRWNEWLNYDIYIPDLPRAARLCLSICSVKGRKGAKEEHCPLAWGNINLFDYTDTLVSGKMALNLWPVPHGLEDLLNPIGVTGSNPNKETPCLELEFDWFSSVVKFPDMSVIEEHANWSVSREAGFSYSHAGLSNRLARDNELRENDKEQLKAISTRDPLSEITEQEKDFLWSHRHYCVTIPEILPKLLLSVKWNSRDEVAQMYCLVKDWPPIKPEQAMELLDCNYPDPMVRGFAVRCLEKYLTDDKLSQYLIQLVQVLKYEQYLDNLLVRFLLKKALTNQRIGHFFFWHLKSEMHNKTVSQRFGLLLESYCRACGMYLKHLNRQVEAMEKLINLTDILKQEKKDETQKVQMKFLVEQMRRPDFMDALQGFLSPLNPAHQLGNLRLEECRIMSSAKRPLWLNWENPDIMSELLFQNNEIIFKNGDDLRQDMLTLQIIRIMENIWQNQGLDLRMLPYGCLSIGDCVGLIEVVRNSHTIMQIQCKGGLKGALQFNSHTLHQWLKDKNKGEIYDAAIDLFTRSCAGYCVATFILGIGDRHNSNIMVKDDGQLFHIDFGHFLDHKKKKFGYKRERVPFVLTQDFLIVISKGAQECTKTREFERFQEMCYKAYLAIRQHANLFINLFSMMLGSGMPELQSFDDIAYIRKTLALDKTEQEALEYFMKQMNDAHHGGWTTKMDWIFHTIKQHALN

SMILES | IC50 [1] | IC50 [2] | IC50 [3] | IC50 [4] | IC50 [5] | IC50 [6] | IC50 [7] | inhibition [7]
N[C@@H](Cc1ccc(O)cc1)C(=O)N1CCN(c2nc(N3CCOCC3)nc(-n3c(C(F)F)nc4ccccc43)n2)CC1 | 1200 nM | > 10000 nM | 220 nM | 3300 nM | – | – | – | –
C[C@H](N)C(=O)N1CCN(c2nc(N3CCOCC3)nc(-n3c(C(F)F)nc4ccccc43)n2)CC1 | 490 nM | – | 31 nM | – | 890 nM | 62 nM | – | –
NCCCC[C@H](N)C(=O)N1CCN(c2nc(N3CCOCC3)nc(-n3c(C(F)F)nc4ccccc43)n2)CC1 | 670 nM | > 10000 nM | 50 nM | 2300 nM | – | – | – | –
CC[C@H](C)[C@H](N)C(=O)N1CCN(c2nc(N3CCOCC3)nc(-n3c(C(F)F)nc4ccccc43)n2)CC1 | 1000 nM | > 10000 nM | 67 nM | – | 1400 nM | 140 nM | – | –
N[C@@H](Cc1ccccc1)C(=O)N1CCN(c2nc(N3CCOCC3)nc(-n3c(C(F)F)nc4ccccc43)n2)CC1 | 2200 nM | – | 63 nM | – | 6000 nM | 74 nM | < 10 nM | Dose-dependent effect
N[C@H](Cc1ccccc1)C(=O)N1CCN(c2nc(N3CCOCC3)nc(-n3c(C(F)F)nc4ccccc43)n2)CC1 | 3600 nM | > 10000 nM | > 10000 nM | – | – | – | – | –

Compounds with a lower IC50 [1], results first:

IC50 [1] | IC50 [2] | IC50 [3] | IC50 [4] | SMILES | IC50 [5] | IC50 [6] | IC50 [7] | inhibition [7]
26 nM | 380 nM | 54 nM | 42 nM | CC(=O)NCC(=O)N1CCN(c2nc(N3CCOCC3)nc(-n3c(C(F)F)nc4ccccc43)n2)CC1 | – | – | – | –
290 nM | 8000 nM | 260 nM | 1500 nM | CN[C@@H](C)C(=O)N1CCN(c2nc(N3CCOCC3)nc(-n3c(C(F)F)nc4ccccc43)n2)CC1 | – | – | – | –
390 nM | > 10000 nM | 26 nM | 2200 nM | O=C([C@@H]1CCCN1)N1CCN(c2nc(N3CCOCC3)nc(-n3c(C(F)F)nc4ccccc43)n2)CC1 | – | – | – | –
58 nM | 3900 nM | 98 nM | 720 nM | NCCC(=O)N1CCN(c2nc(N3CCOCC3)nc(-n3c(C(F)F)nc4ccccc43)n2)CC1 | – | – | – | –
70 nM | 2000 nM | 1000 nM | – | C[C@@H](N)C(=O)N1CCN(c2nc(N3CCOCC3)nc(-n3c(C(F)F)nc4ccccc43)n2)CC1 | – | – | – | –
110 nM | 9900 nM | 35 nM | 1500 nM | NCC(=O)N1CCN(c2nc(N3CCOCC3)nc(-n3c(C(F)F)nc4ccccc43)n2)CC1 | – | – | – | –
330 nM | > 10000 nM | 2400 nM | 1600 nM | CN(C)CC(=O)N1CCN(c2nc(N3CCOCC3)nc(-n3c(C(F)F)nc4ccccc43)n2)CC1 | – | – | – | –
